Test results: ChEMBL document CHEMBL4715912, “Discovery of a novel series of indolinylpyrimidine-based GPR119 agonists: Elimination of ether-a-go-go-related gene liability using a hydrogen bond acceptor-focused approach” (Bioorg Med Chem, 2021)
The source made the active and inactive calls. The rule behind the calls is not given here.

Assays:
[1] = tested on: Rattus norvegicus; experiment: Antidiabetic activity in po dosed N-STZ 1.5 rat assessed as reduction in GHB level for 4 weeks; type: functional, organism-based; settings: dose 1-3 mg/kg
Procedure, shortened: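 Male N-STZ-1.5 rats kept under time-restricted feeding, treated for 4 weeks; GHb measured before and after treatment and expressed also as percentage change.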

[2] = Total clearance in rat at 0.1 mg/kg, iv by LC/MS/MS analysis; type: ADME, organism-based; settings: in vivo
Procedure, shortened: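 Cassette intravenous dosing at 0.1 mg/kg to non-fasted animals. Plasma taken from blood samples, deproteinized and centrifuged, and compound levels in supernatant quantified by LC/MS/MS.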

[3] = biological target: T1, Glucose-dependent insulinotropic receptor (Mus musculus, UniProt Q7TQP3); experiment: Agonist activity at GPR119 in glucose-induced mouse L cells assessed as induction of GLP-1 secretion after 2 hrs by ELISA
T1 sequence (Q7TQP3 whole entry): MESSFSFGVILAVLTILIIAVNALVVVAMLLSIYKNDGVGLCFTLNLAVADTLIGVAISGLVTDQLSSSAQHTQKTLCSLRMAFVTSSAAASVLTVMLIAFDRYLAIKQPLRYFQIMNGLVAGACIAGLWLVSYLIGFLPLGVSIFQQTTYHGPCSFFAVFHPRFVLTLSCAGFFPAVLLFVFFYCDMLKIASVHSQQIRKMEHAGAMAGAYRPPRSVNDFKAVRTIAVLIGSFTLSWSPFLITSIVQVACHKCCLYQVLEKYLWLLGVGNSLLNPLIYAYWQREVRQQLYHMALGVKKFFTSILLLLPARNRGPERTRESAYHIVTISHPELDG
Procedure, shortened: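 GLUTag cells (murine L cell line) seeded at 1 × 10^4 cells/well on poly-L-lysine, switched to low-glucose DMEM overnight, washed with HBSS, then exposed to compounds in KRBH buffer with 0.2% fatty acid free BSA and 10 mmol/L glucose for 2 h at 37 °C. Active GLP-1 in supernatant by ELISA; EC50 from n = 2.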

[4] = tested on: Rattus norvegicus; experiment: Antidiabetic activity in N-STZ 1.5 rat assessed as increase in plasma insulin level at 1 to 3 mg/kg, po pre-treated for 60 mins followed by 1.5 g/kg glucose treatment and measured up to 120 mins by radioimmunoassay; type: functional, organism-based; settings: dose 1-3 mg/kg, time min <=180
Procedure, shortened: (§1)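 Male N-STZ1.5 rats, 25–30 weeks old, fasted overnight, dosed orally with compound or 0.5% methylcellulose vehicle; 60 min later oral glucose load 1.5 g/kg. Tail-vein blood taken pre-dose, at 0, 10, 30, 60 and 120 min; plasma glucose by autoanalyzer, insulin by radioimmunoassay. AUC computed; mean ± SD, n = 6; one-tailed Williams' test.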

[5] = biological target: T2, Glucose-dependent insulinotropic receptor (Homo sapiens, UniProt Q8TDV5); experiment: Agonist activity at human GPR119 expressed in CHO cells co-expressing cyclic AMP response element incubated for 2 hrs by steady-glo luciferase assay; type: cell-based
T2 sequence (Q8TDV5 whole entry): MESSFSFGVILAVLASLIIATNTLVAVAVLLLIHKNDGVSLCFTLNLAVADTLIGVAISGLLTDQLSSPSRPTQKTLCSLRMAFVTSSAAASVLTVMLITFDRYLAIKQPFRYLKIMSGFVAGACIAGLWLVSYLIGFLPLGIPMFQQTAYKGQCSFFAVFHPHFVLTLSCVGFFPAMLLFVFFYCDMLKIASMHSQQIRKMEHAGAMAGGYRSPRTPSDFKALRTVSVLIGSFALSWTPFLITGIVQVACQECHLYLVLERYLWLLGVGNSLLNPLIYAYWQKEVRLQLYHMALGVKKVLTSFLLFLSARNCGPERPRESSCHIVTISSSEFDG
Procedure, shortened: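 CHO cells stably expressing human GPR119, seeded at 10,000 cells/well in MEM α with 500 µg/mL Geneticin overnight, then exposed to graded compound concentrations in MEM α/20 mmol/L HEPES/0.1% BSA for 2 h. cAMP-driven luciferase read with Steady-Glo. Response normalized between vehicle and a 10 µM reference agonist; EC50 as mean of n = 2.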

[6] = biological target: T3, glucose-dependent insulinotropic receptor (Mesocricetus auratus, UniProt A0A1U8CD06); experiment: Agonist activity at GPR119 in glucose-induced golden hamster HIT-T15 cells assessed as increase in insulin secretion after 2 hrs by A1phaLISA; type: cell-based
T3 sequence (A0A1U8CD06 whole entry): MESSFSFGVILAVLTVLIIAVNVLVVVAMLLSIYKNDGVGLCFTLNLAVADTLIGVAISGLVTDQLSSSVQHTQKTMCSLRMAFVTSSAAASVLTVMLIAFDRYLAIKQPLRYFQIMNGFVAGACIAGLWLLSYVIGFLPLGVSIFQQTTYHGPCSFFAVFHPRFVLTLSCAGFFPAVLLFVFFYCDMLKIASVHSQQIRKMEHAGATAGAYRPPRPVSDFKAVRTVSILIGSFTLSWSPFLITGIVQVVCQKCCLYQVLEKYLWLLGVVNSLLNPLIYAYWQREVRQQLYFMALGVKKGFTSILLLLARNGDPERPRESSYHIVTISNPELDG
Procedure, shortened: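 HIT-T15 hamster β-cells seeded 5×10^4 cells/well, next day pre-incubated 2 h in KRBH buffer (0.2% BSA). Then exposed to compounds in KRBH with 0.2% fatty acid free BSA and 10 mmol/L glucose for 2 h at 37 °C; secreted insulin in supernatant quantified by AlphaLISA. EC50 reported from n = 2.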

[7] = tested on: Rattus norvegicus; experiment: Antidiabetic activity in po dosed N-STZ 1.5 rat assessed as reduction in glucose level pre-treated for 60 mins followed by 1.5 g/kg glucose treatment and measured up to 120 mins by OGTT; type: functional, organism-based; settings: dose 1-3 mg/kg, time min <=180; procedure, shortened: as §1
[8] = Partition coefficient, logD between 1-octanol and pH 7.4 aqueous buffer by chromatographic analysis; type: physicochemical; settings: 1-octanol/pH 7.4 aqueous buffer
Procedure, shortened: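 LogD at pH 7.4, octanol/aqueous buffer partition, estimated by a chromatographic method adapted from a published procedure.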

[9] = MRT in rat at 1 mg/kg, po by LC/MS/MS analysis; type: ADME, organism-based; settings: in vivo
Procedure, shortened: (§2)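 Cassette dosing, given by mouth at 1 mg/kg in 0.5% methylcellulose aqueous solution, with intravenous arm at 0.1 mg/kg, to non-fasted animals. Blood collected after dosing, plasma deproteinized and centrifuged, compound measured by LC/MS/MS.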

[10] = Oral bioavailability in rat at 1 mg/kg by LC/MS/MS analysis; type: ADME, organism-based; settings: in vivo; procedure, shortened: as §2

clearance [2]: 2.47 mL/min/kg | EC50 [3]: 19 nM | EC50 [5]: 16 nM | EC50 [6]: 25 nM | logD [8]: 3.3 | MRT [9]: 3.8 h | bioavailability [10]: 24%
Structure (SMILES): CC(C)c1noc(N2CCC(Oc3cc(N4CCc5cc(N6CCC[C@H](O)C6=O)ccc54)ncn3)CC2)n1
Activity [1]: Dose-dependent effect | Activity [4]: Active | Activity [7]: Dose-dependent effect
